Results from ChEMBL document CHEMBL2321727, “The impact of introducing a histidine into an apolar cavity site on docking and ligand recognition” (J Med Chem, 2013).

How the values were obtained:
[1] = test system: Endolysin (Enterobacteria phage T4), P00720 [L99A,M102H]; conditions: Tequatrovirus T4
[2] = test system: Endolysin (Enterobacteria phage T4), P00720 [L99A,M102H]; experiment: Binding affinity to Enterobacteria phage T4 lysozyme harboring L99A/M102H double mutant expressed in Escherichia coli BL21(DE3) assessed as change in melting temperature at 1 mM at pH 6.8 by circular dichroism analysis; conditions: Tequatrovirus T4
Method in brief: (§1)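 CD thermal unfolding at pH 6.8 of Ni-NTA-purified T4 lysozyme L99A/M102H expressed from pET-28 in E. coli BL21(DE3). Ligand added from DMSO to 0.5 or 1 mM final, 0.1% DMSO final in all samples and controls. ΔCp set to 8.1 kJ mol⁻¹ K⁻¹. ΔTm ≥0.4 °C scored as binding. ΔGmelt = ΔTm × ΔH/Tm.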

[3] = test system: Endolysin (Enterobacteria phage T4), P00720 [L99A,M102H]; conditions: Tequatrovirus T4; remark: listed apart in the source
[4] = test system: Endolysin (Enterobacteria phage T4), P00720 [L99A,M102H]; experiment: Binding affinity to Enterobacteria phage T4 lysozyme L99A/M102H double mutant expressed in Escherichia coli BL21(DE3) assessed as change in melting temperature at 0.5 mM at pH 5.4 by circular dichroism analysis; conditions: Tequatrovirus T4
Method in brief: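 T4 lysozyme L99A/M102H from pET-28 in E. coli BL21(DE3), purified on Ni-NTA, ≥95% pure. Thermal melts followed by CD at pH 5.4, at least in triplicate. Ligand added from DMSO to 0.5 mM final, 0.1% DMSO final, controls included. ΔCp set to 10.5 kJ mol⁻¹ K⁻¹. Binder cutoff is ΔTm ≥0.4 °C. ΔGmelt = ΔTm × ΔS, with ΔS = ΔH/Tm.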

[5] = test system: Endolysin (Enterobacteria phage T4), P00720 [L99A,M102H]; experiment: Binding affinity to Enterobacteria phage T4 lysozyme L99A/M102H double mutant expressed in Escherichia coli BL21(DE3) assessed as change in melting temperature at 0.5 mM at pH 6.8 by circular dichroism analysis; conditions: Tequatrovirus T4
Method in brief: as §1

Endolysin = Endolysin (Enterobacteria phage T4, UniProt P00720, L99A/M102H); set-up: species or system Tequatrovirus T4
[6] = test system: Endolysin (Enterobacteria phage T4), P00720 [L99A,M102H]; conditions: Tequatrovirus T4; remark: listed apart in the source
[7] = test system: Endolysin (Enterobacteria phage T4), P00720 [L99A,M102H]; conditions: Tequatrovirus T4; remark: listed apart in the source

Question: How did the ΔTm [1] turn out when `CC(CO)c1ccccc1` (configuration not stated) was run?
Answer: 0.1 °C

Question: How did the ΔTm [1] turn out when `Nc1ccc(F)cc1Cl` was run?
Answer: -0.3 °C

Question: What about the ΔTm [2] of the same compound?
Answer: 1.3 °C

Question: Which ΔTm [1] does the source give for `N#CNC#N` here?
Answer: -0.6 °C

Question: `N#Cc1ccccc1O` was tested. Which ΔTm [3] did it give?
Answer: 0.6 °C

Question: Which ΔTm [1] does the source give for `Nc1cc(F)c(F)cc1Br` here?
Answer: 0.2 °C

Question: And the ΔTm [2]?
Answer: 0.8 °C

Question: What does the source list for `O=[N+]([O-])c1ccc(O)cc1`?
Answer: ΔTm [1]: 5 °C; ΔTm [2]: 4.5 °C

Question: How did the ΔTm [1] turn out when `C=CSc1ccccc1` was run?
Answer: 1 °C

Question: `CSc1ccc(F)cc1` was tested. Which ΔTm [1] did it give?
Answer: 0.4 °C

Question: With `Nc1ncc(Cl)s1` as the compound, how does the ΔTm [1] read?
Answer: 1.1 °C

Question: What does the source list for `C#Cc1ccccc1N`?
Answer: ΔTm [4]: 0.5 °C; ΔTm [5]: 0.5 °C

Question: For `Clc1n[nH]c2ncccc12`, which ΔTm [4] is on record?
Answer: 0.1 °C

Question: What about the ΔTm [5] of the same compound?
Answer: 1 °C

Question: How did the ΔTm [1] turn out when `Brc1c[nH]cn1` was run?
Answer: 0.4 °C

Question: And the Kd (Endolysin)?
Answer: 317 µM

Question: For `OCc1cc(Cl)ccc1Cl`, which ΔTm [1] is on record?
Answer: -0.1 °C

Question: How did the ΔTm [1] turn out when `N#Cc1cc(Br)ccc1O` was run?
Answer: 2.2 °C

Question: Which ΔTm [1] does the source give for `CCc1cc(O)ccc1Cl` here?
Answer: -0.9 °C

Question: How did the ΔTm [1] turn out when `OCc1cccc(Br)c1` was run?
Answer: -0.7 °C

Question: Which ΔTm [1] does the source give for `N#Cc1ccc([N+](=O)[O-])s1` here?
Answer: 0.2 °C

Question: `c1ccc2oncc2c1` was tested. Which ΔTm [1] did it give?
Answer: 0.2 °C

Question: Which results are given for `Nc1ccccc1`?
Answer: ΔTm [4]: 0.2 °C; ΔTm [5]: 0.5 °C

Question: With `OCCS` as the compound, how does the ΔTm [6] read?
Answer: 0 °C

Question: How did the ΔTm [7] turn out when `O=C(O)C(F)(F)F` was run?
Answer: -0.8 °C

Question: For `C=CCc1ccccc1O` [2-ALLYLPHENOL], which ΔTm [6] is on record?
Answer: 2.9 °C

Question: How did the ΔTm [7] turn out when `C#CC(O)c1ccccc1` (configuration not stated) was run?
Answer: 2.2 °C

Question: How did the ΔTm [1] turn out when `Cc1cc(C(F)(F)F)n[nH]1` was run?
Answer: 1.9 °C

Question: `OCc1ccc(Cl)c(Cl)c1` was tested. Which ΔTm [1] did it give?
Answer: 0.2 °C

Question: How did the ΔTm [1] turn out when `CC(=O)c1ccc(O)cc1` was run?
Answer: 0.5 °C

Question: With `Oc1cc(C(F)(F)F)ccn1` as the compound, how does the ΔTm [1] read?
Answer: 0.1 °C

Question: How did the ΔTm [1] turn out when `Cc1cc(C)n(CO)n1` was run?
Answer: -0.7 °C

Question: And the ΔTm [2]?
Answer: 0.3 °C

Question: With `O=Cc1cc(O)ccc1Br` as the compound, how does the ΔTm [4] read?
Answer: 0.9 °C

Question: With `FC(F)(F)c1c[nH]cn1` as the compound, how does the ΔTm [1] read?
Answer: 1 °C

Question: With `OCCn1cccn1` as the compound, how does the ΔTm [1] read?
Answer: 0.3 °C

Question: `c1ccncc1` was tested. Which ΔTm [2] did it give?
Answer: 0.1 °C

Question: With `Cc1cc(C)[nH]n1` as the compound, how does the ΔTm [1] read?
Answer: -0.3 °C

Question: What about the ΔTm [2] of the same compound?
Answer: 1.4 °C
